NF-kB neuron act – activators of NF-kB expression in neurons, primary screen, cell-based, HTS; human neuronal cells, NF-kB reporter expression; stronger effect = higher value; fold change at 12.5 µM; hit rate 1.6% among 190,000; AID 1239, 2008; in the data active = fold change above about 3.3
FLuc inh counter – firefly luciferase enzyme inhibitors, primary screen, artefact control for luciferase-based inhibitor screens, biochemical, luminescence, ATPLite. Luciferin 4-monooxygenase (Photinus pyralis), P08659. hit rate 1.5% among 200,000. 10 min. inhibition, % at 10 µM. AID 1006, 2008;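 active = inhibition above about 50% when tested at 10 µM, limit read from the data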
Target sequence (P08659 whole entry, looked up): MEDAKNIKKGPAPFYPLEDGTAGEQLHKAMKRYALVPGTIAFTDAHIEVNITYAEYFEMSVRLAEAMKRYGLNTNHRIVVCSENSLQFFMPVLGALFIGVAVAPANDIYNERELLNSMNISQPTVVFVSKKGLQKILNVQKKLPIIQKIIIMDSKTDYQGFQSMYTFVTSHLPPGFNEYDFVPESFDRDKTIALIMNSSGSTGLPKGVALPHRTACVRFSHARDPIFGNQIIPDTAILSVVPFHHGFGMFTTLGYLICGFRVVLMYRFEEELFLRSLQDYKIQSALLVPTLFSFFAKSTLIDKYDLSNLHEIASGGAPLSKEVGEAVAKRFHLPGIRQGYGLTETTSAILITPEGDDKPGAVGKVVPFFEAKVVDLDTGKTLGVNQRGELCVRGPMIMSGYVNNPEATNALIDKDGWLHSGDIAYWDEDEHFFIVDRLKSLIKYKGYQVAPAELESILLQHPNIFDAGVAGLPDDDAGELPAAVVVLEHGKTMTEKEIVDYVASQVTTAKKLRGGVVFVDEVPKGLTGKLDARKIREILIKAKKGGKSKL
APP 5'UTR act – activators of APP 5'UTR luciferase reporter, primary screen, SH-SY5Y cells. SH-SY5Y APP 5'UTR luciferase reporter, luminescence; zero percent = DMSO vehicle wells. activation, % at 2 µM. hit rate 1% among 190,000;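 active = activation above a set limit, based on mean plus 3 SD of controls, cut at about 140% in these data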
STAT1 act – STAT1 signaling activators, primary screen, cell-based, HTS, luciferase reporter; NIH 3T3 STAT1-luciferase reporter, IFN-gamma, luminescence; 100% = IFN-gamma alone, no compound; activation (% of control), % at 5.5 µM; hit rate 2.6% among 200,000;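 active = activation above the screen-wide mean activation plus 3 SD, cut at about 130% in these data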
APP 5UTR inh – inhibitors of APP translation via 5'UTR reporter, primary screen, APP 5'UTR luciferase, SH-SY5Y cells. SH-SY5Y APP 5'UTR-luciferase reporter, luminescence. inhibition, % at 2 µM. hit rate 0.82% among 190,000;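 active = inhibition above a set limit, derived from the sample mean plus 3 SD, cut at about 45% in these data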
FLuc stim CS – FLuc activators, initial screening, artefact control for FLuc-dependent activation tests, biochemical, ATPlite luminescence; 200,000 tested, under 10 active; ATPlite luciferase biochemical, 10 min; 0 = ATP-free wells, 1 = DMSO control; activation factor at 10 µM;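 active = luciferase activation factor, scaled between plate controls, of at least 2 with compound at 10 µM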
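System: Luciferase/luciferin detection reagent, cell-free biochemical luciferase assay | Medium: PBS buffer for ATP | Dosing: Test compounds dosed from 2 mM stocks in 100% DMSO | Timing: 10 min at ambient temperature | Signal: Luminescence measurement of luciferase light output | Evaluation: Luciferase activation, seen as luminescence increase over controls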
Numbers stand for hits; n = inactive; x = no result given. In the library only some 4.8% were active in any assay of this set; here they are far more common.

SMILES	NF-kB neuron act	FLuc inh counter	APP 5'UTR act	STAT1 act	APP 5UTR inh	FLuc stim CS
Cc1cc(OC(=O)c2ccc(Cl)cc2Cl)nc(C)n1	n	n	n	n	n	n
CN(C)c1ccc(/C=C/c2nc3ccccc3s2)cc1	n	92.8	n	n	n	n
CC(=O)N1CCc2cc(N=NC3=C(O)CC(C)(C)CC3=O)ccc21	n	n	n	132	n	n
COC(=O)c1sccc1NC(=O)Nc1ccc(Cl)c(Cl)c1	n	n	n	143.9	n	n
COc1ccc(C2=C(N)c3ccccc3C2=O)cc1	n	57	n	133	n	n
O=C(N/N=C1\CCCCc2ccccc21)c1ccccn1	n	n	n	n	n	n
O=c1oc2ccc(Br)cc2cc1-c1nc2ccccc2o1	n	n	n	n	n	n
COC(=O)c1cc(OC)c(OC)cc1NC(=O)c1ccoc1C	n	n	n	n	n	n
COc1ccc(-c2csc(NC(=O)CC(C)C)n2)cc1	n	n	n	n	n	n
CCOC(=O)c1c(C)[nH]c(C)c1C(=O)CSc1ncccn1	n	n	n	n	n	n
CCc1sc(NS(C)(=O)=O)nc1-c1ccccc1	n	n	n	n	49.8	n
COC(=O)C(Sc1nc(C)cc(C)c1C#N)c1ccccc1 (configuration not stated)	n	n	n	n	n	n
O=C(N/N=C/c1ccc2cccnc2c1)c1ccco1	3.51	87.9	166.4	n	n	n
N#CC1=C(N)Oc2ccc3ccc(O)cc3c2C1c1cccnc1 (configuration not stated)	n	n	n	n	n	n
CCCC(C)NC(=O)CSc1nc2ccc(C)cc2[nH]1 (configuration not stated)	n	n	n	n	n	n
COCCN1Cc2cccc(C(=O)NC(C)CCc3ccco3)c2C1=O (configuration not stated)	n	n	n	n	n	n
CC(=O)Nc1ccc(N/C=C/C(=O)c2ccco2)cc1	n	n	n	141.2	n	n
CCN(CC)c1ccc(/C=N/N2CCOCC2)cc1	n	51.5	n	139.1	n	n
O=C(Cc1ccc2c(c1)CCCC2)Nc1ccc2ccccc2c1	n	n	n	n	n	n
Cc1csc(=S)n1-c1ccccc1	n	n	n	n	n	n
C=CCNC(=O)c1onc(CSc2cccc(OC)c2)c1C(=O)O	n	n	n	n	n	n
O=C(O)Cc1sc(Nc2ccccc2)nc1-c1ccc(Cl)cc1	n	n	n	n	n	n
CC(=O)c1cccc(NC(=S)NC(=O)c2ccc(C)cc2)c1	3.5	n	n	138	n	n
Oc1ccc(CN2CCN(Cc3ccccc3)CC2)c2cccnc12	6	x	n	n	n	x
Cc1cc(C)nc(SCc2cnc(C)nc2N)n1	n	n	n	n	n	n
SMILES	NF-kB neuron act	FLuc inh counter	APP 5'UTR act	STAT1 act	APP 5UTR inh	FLuc stim CS
COc1ccc(Cc2nc3ccccc3n2C)cc1	n	n	n	n	n	n
C1=Nc2ccccc2CN1c1ccccc1	n	n	n	130.2	n	n
Cc1ccc(-c2nc3n(n2)Cc2ccccc2-3)cc1	4.17	92.3	197.3	n	n	n
COCCOC(=O)c1[nH]c2c(c1C)C(=O)CC(c1ccco1)C2 (configuration not stated)	n	n	n	n	96	n
CCOC(=O)c1nn(-c2ccc(C)c(C)c2)cc1O	n	50.1	n	n	n	n
COc1ccc(-c2csc(N3C(=O)C4C5c6ccccc6C(c6ccccc65)C4C3=O)n2)cc1 (configuration not stated)	n	n	n	n	n	n
c1ccc(-c2noc(C34CC5CC(CC(C5)C3)C4)n2)nc1	n	n	n	131.9	n	n
Cc1cc(C)cc(N=Cc2c(O)c3ccccc3oc2=O)c1	n	n	n	n	n	n
Nc1nc(-c2cccs2)cs1	n	n	n	n	n	n
CN(C)/N=C/c1ccc(N2CCOCC2)cc1	n	63.0	n	n	n	n
CC(C)N1CCC(N2CCN(Cc3ccc(-c4ccc(Cl)cc4)o3)CC2CCO)CC1 (configuration not stated)	n	n	n	n	n	n
O=C(Nc1ccc([N+](=O)[O-])cn1)c1ccc2c(c1)OCO2	n	n	n	135	n	n
O=C(/C=C\Nc1ccccn1)c1ccc(Cl)cc1	n	91	175	n	n	n
Cc1ccc(Nc2ccccc2)cc1	n	n	n	n	n	n
Nc1ccc2oc(-c3ccccc3Cl)cc(=O)c2c1O	6.53	n	n	n	n	n
COc1ccc(CN(C(=O)c2cnccn2)C(C(=O)Nc2ccc(F)cc2)c2ccccc2)cc1 (configuration not stated)	n	n	n	n	n	n
Cc1ccc(NC(=S)N2CCC(c3ccccc3)C2)c(Cl)c1 (configuration not stated)	6.5	74	190	n	n	n
CCn1c2ccccc2c2cc(NC(=O)c3cccc(OC)c3OC)ccc21	n	n	n	n	n	n
COc1ccccc1-c1cc(C(F)(F)F)c(C#N)c(=O)[nH]1	n	n	n	n	n	n
COc1ccc(-c2cn3cc(C(F)(F)F)cc(Cl)c3n2)cc1	9	n	150	150	n	n
CCc1cccc2c(C(=O)COC(=O)c3ccc(O)cc3)c[nH]c12	n	n	n	132	n	n
Cc1cc(N)n2ncc(-c3ccc(F)cc3)c2n1	n	n	n	140	n	n
CC1CC2(C)Oc3ccccc3CC2C(C)C1CNCCCN(C)C (configuration not stated)	n	n	n	n	n	n
CCOc1ccc(-c2[nH]ncc2-c2ccc(OC)c(OC)c2)c(O)c1	n	n	n	n	70	n
CSC1=NCCN1C(=O)C12CC3CC(CC(C3)C1)C2	n	n	n	n	n	n
SMILES	NF-kB neuron act	FLuc inh counter	APP 5'UTR act	STAT1 act	APP 5UTR inh	FLuc stim CS
COc1cc(/C=N/NC(=O)C(=O)/C=C2\NC3(CCCC3)Cc3ccccc32)ccc1O	n	n	n	n	n	n
Cc1scc(C(=O)N/N=C/c2ccsc2)c1C	4.64	83.8	n	140.1	n	n
COCCNC(C(=O)Nc1cc(Cl)cc(Cl)c1)c1ccccc1 (configuration not stated)	n	n	n	n	n	n
O=C(Cn1nnc2ccccc21)NCc1ccccc1	n	n	n	144	n	n
CCOC(=O)N1CCN(C(=O)CSc2nnc(-c3ccc(C(C)(C)C)cc3)o2)CC1	n	53	n	n	n	n
CCOc1ccc(NC(=O)CNC(=O)c2ccc([N+](=O)[O-])cc2)cc1	n	n	n	n	n	n
Cn1cc(Cl)c(C(=O)Nc2nc3ccc([N+](=O)[O-])cc3s2)n1	n	n	n	n	n	n
CSc1nc(N(C)NC(=O)c2ccc(F)cc2)c2ccccc2n1	n	n	n	n	95.0	n
COc1cc(/C=C(\C#N)c2nc3ccc(C)cc3[nH]2)c([N+](=O)[O-])cc1OC	n	n	n	n	n	n

Source: PubChem
